This note sets out measurements from ChEMBL document CHEMBL3797182, “In vitro evaluation of imidazo[4,5-c]quinolin-2-ones as gametocytocidal antimalarial agents” (Bioorg Med Chem Lett, 2016).

The subject of test [1] is Plasmodium falciparum. In words: Gametocytocidal activity against Plasmodium falciparum after 72 hrs by Alamar Blue assay. The test is classed as functional, organism-based. In general terms: Resazurin is reduced to fluorescent resorufin, in cell work by metabolically active cells.
Test [2] deals with Plasmodium falciparum. Description: Selectivity ratio of IC50 for chloroquine-sensitive late gametocytic stage (III to V) of Plasmodium falciparum 3D7 to IC50 for chloroquine-sensitive asexual blood stage of Plasmodium falciparum 3D7. In kind it is functional.
Test [3] relates to Plasmodium falciparum. Description: Antimalarial activity against chloroquine-sensitive asexual blood stage of Plasmodium falciparum 3D7 infected in RBC after 72 hrs by SYBR Green assay. In kind it is functional, organism-based. To be noted: 3D7, 72 h. The gist of the method: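 Asexual blood-stage P. falciparum 3D7 (chloroquine-sensitive) parasites. 1536-well format, 11-point dose-response, duplicate tests. Torin 2 served as positive control and DMSO as negative control.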

A further test has as its system HepG2. In words: Cytotoxicity against human HepG2 cells assessed as cell viability after 24 hrs. Conditions: HepG2, 24 h. In kind it is cell-based. The procedure, abridged: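 HepG2 cell viability as general cytotoxicity. 1536-well, 11-point dose-response in duplicate, top concentration 46 μM. Torin 2 positive control, DMSO negative control.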
Test [4] deals with Plasmodium falciparum. Description: Gametocytocidal activity against chloroquine-sensitive late gametocytic stage (III to V) of Plasmodium falciparum 3D7 after 72 hrs by Alamar Blue assay. In kind it is functional, organism-based. To be noted: 3D7, 72 h. The procedure, abridged: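 Late-stage (III–V) P. falciparum 3D7 gametocytes. AlamarBlue redox indicator reads cytosolic metabolic activity as a measure of gametocyte viability. 1536-well format, 11-point dose-response, duplicates. Torin 2 positive control, DMSO negative control.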

One may read the IC50 as the concentration at which inhibition is half-maximal. The compound `Nc1ccc(-c2ccc3ncc4ccc(=O)n(-c5cccc(C(F)(F)F)c5)c4c3c2)cn1` had an IC50 with Plasmodium falciparum [1] of 0.008 µM.
Regarding `Cc1ccc(-c2ccc3ncc4c(c3c2)n(-c2cccc(C(F)(F)F)c2)c(=O)n4C)cc1`, the “Ratio IC50” value in the test with Plasmodium falciparum [2] turned out to be 1. In addition, the figures for the IC50 in the test with Plasmodium falciparum [3], in the test on HepG2 and in the test on Plasmodium falciparum [4] were 0.733 µM, more than 45 µM and 0.524 µM, respectively.
As to `Cn1c(=O)n(-c2cccc(C(F)(F)F)c2)c2c3cc(-c4ccc(S(N)(=O)=O)cc4)ccc3ncc21`, the “Ratio IC50” value with Plasmodium falciparum [2] is 1. The concentration for half-maximal inhibition (IC50) in the test with Plasmodium falciparum [3] is 0.452 µM; in the test with HepG2, more than 45 µM; with Plasmodium falciparum [4], 0.816 µM.
For `N#Cc1ccc(-c2ccc3ncc4[nH]c(=O)n(-c5cccc(C(F)(F)F)c5)c4c3c2)cc1`, the “Ratio IC50” value in the test on Plasmodium falciparum [2] came to 1. Also, the IC50 in the test on Plasmodium falciparum [3] was 2.58 µM; in the test with HepG2, more than 45 µM; in the test with Plasmodium falciparum [4], 6.33 µM.
On the same counts, the results for `Cc1ccc(-c2ccc3ncc4[nH]c(=O)n(-c5cccc(C(F)(F)F)c5)c4c3c2)cc1` are 1, 5.19 µM, more than 45 µM and 7.05 µM.
In the case of `CCn1c(=O)n(-c2cccc(C(F)(F)F)c2)c2c3cc(-c4ccc(Cl)cc4)ccc3ncc21`, the “Ratio IC50” value in the test with Plasmodium falciparum [2] worked out at 1. In addition, the half-inhibitory concentration (IC50) was 3.93 µM in the test with Plasmodium falciparum [3], more than 45 µM in the test on HepG2 and 10.4 µM in the test on Plasmodium falciparum [4].
On to `O=c1[nH]c2cnc3ccc(-c4ccc(Cl)cc4)cc3c2n1-c1cccc(C(F)(F)F)c1`, for which the “Ratio IC50” value in the test on Plasmodium falciparum [2] was 1. For the same compound, the IC50 in the test with Plasmodium falciparum [3] was 1.69 µM; in the test on HepG2, more than 45 µM; in the test with Plasmodium falciparum [4], 3.56 µM.
The corresponding values for `Cn1c(=O)n(-c2cccc(C(F)(F)F)c2)c2c3cc(-c4ccc(C#N)cc4)ccc3ncc21` are 1, 7.33 µM, more than 45 µM and 11 µM.
The corresponding values for `O=c1[nH]c2cnc3ccc(-c4ccc(F)cc4)cc3c2n1-c1cccc(C(F)(F)F)c1` are 1, 1.57 µM, more than 45 µM and 1.83 µM.
The corresponding values for `NS(=O)(=O)c1ccc(-c2ccc3ncc4[nH]c(=O)n(-c5cccc(C(F)(F)F)c5)c4c3c2)cc1` are 1, 0.948 µM, more than 45 µM and 2.33 µM.
Turning to `Cn1c(=O)n(-c2cccc(C(F)(F)F)c2)c2c3cc(-c4ccc(Cl)cc4)ccc3ncc21`, the “Ratio IC50” value in the test on Plasmodium falciparum [2] is 1. In addition, the results for the IC50 in the test with Plasmodium falciparum [3], in the test with HepG2 and in the test with Plasmodium falciparum [4] were 1.75 µM, more than 45 µM and 1.86 µM, respectively.
The corresponding values for `Cn1c(=O)n(-c2cccc(C(F)(F)F)c2)c2c3cc(-c4ccc(F)cc4)ccc3ncc21` are 1, 3.18 µM, more than 45 µM and 5.59 µM.
